Type in all cases: in vitro ADME
For series [1], the target named is T1, UGT2B15 (Homo sapiens, UniProt P54855).
T1 sequence (P54855 24-530): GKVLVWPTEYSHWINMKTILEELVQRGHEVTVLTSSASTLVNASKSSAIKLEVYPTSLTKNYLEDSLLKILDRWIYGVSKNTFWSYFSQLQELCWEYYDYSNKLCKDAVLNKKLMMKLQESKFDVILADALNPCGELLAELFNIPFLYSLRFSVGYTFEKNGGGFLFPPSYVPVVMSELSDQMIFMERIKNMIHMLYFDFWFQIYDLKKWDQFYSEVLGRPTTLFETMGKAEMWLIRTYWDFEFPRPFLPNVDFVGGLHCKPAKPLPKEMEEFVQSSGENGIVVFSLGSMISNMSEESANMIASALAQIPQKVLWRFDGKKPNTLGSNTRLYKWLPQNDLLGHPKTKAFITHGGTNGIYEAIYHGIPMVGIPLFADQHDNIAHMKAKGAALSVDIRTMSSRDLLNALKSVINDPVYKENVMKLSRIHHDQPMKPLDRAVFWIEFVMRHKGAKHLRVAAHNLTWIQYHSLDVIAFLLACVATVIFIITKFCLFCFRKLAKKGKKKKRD
Put plainly: Screening of recombinant UGT2B15 for glucuronidation activity. Particulars: 250 μM substrate, 5 μg protein, 60 min, 37 °C. In short, it runs like this: (§1)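 UGT1A1, 1A3, 1A4 and 1A6–1A10 were His-tagged and expressed in baculovirus-infected Sf9 cells; UGT2B4, 2B7, 2B15 and 2B17 were commercial membranes run per supplier protocol. 5 μg membrane protein with 250 μM substrate, 2 mM UDP-GlcUA, Tris–HCl pH 7.4, MgCl2, saccharolactone, 2% DMSO; 37 °C, 60 min; no-substrate controls. Products measured by HPLC-UV/vis; β-glucuronidase hydrolysis separated O- from carboxyl glucuronides.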

The target of series [2] is T2, UGT2B4 (Homo sapiens, UniProt P06133).
T2 sequence (P06133 24-528): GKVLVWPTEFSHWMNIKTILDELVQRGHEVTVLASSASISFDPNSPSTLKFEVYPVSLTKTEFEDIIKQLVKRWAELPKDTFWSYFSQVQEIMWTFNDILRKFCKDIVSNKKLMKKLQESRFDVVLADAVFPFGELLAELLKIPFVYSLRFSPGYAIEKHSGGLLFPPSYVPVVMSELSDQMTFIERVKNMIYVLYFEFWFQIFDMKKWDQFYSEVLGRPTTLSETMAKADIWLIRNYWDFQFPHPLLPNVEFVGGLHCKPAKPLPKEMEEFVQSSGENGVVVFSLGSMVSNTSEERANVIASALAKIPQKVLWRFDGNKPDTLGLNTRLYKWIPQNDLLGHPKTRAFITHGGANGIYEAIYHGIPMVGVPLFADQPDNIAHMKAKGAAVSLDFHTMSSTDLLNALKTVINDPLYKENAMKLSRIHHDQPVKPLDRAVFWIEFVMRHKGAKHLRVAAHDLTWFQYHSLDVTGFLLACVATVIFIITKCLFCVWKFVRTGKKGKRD
Put plainly: Screening of recombinant UGT2B4 for glucuronidation activity. The note with it: 250 μM substrate, 5 μg protein, 60 min, 37 °C. In short, it runs like this: as §1

In series [3] the target is T3, UGT1A10 (Homo sapiens, UniProt Q9HAW8).
T3 sequence (Q9HAW8 26-530): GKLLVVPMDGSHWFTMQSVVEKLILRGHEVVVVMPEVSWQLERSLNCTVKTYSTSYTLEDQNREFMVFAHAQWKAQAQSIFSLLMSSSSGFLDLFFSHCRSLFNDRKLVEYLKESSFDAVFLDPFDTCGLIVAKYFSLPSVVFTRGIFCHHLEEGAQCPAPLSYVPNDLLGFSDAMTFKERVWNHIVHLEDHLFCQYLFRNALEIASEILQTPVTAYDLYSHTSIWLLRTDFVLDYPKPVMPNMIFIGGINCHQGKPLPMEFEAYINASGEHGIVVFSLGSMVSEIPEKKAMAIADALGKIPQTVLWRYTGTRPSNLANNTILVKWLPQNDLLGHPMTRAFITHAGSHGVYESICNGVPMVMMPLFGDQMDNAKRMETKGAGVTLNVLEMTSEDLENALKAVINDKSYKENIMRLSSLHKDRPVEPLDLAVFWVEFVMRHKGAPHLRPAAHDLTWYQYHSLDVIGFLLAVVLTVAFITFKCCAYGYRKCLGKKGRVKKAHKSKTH
Put plainly: Steady state kinetics of glucuronidation by recombinant UGT1A10.

For series [4], the target named is T4, UGT1A8 (Homo sapiens, UniProt Q9HAW9).
T4 sequence (Q9HAW9 26-530): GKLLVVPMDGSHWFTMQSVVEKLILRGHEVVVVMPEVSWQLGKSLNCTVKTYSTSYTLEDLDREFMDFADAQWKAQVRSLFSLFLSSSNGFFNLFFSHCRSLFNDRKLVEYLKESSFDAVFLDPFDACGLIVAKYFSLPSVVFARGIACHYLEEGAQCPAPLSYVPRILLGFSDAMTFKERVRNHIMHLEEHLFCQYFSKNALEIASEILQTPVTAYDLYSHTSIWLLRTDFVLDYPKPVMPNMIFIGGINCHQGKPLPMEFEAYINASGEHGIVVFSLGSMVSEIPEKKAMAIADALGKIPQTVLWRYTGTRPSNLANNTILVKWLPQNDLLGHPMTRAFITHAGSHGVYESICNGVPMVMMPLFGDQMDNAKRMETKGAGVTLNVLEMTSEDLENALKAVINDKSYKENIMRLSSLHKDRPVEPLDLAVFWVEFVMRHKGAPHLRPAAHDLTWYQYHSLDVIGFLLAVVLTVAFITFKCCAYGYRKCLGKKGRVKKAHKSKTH
Put plainly: Steady state kinetics of glucuronidation by recombinant UGT1A8.

In series [5] the target is T5, UGT1A9 (Homo sapiens, UniProt O60656).
T5 sequence (O60656 26-530): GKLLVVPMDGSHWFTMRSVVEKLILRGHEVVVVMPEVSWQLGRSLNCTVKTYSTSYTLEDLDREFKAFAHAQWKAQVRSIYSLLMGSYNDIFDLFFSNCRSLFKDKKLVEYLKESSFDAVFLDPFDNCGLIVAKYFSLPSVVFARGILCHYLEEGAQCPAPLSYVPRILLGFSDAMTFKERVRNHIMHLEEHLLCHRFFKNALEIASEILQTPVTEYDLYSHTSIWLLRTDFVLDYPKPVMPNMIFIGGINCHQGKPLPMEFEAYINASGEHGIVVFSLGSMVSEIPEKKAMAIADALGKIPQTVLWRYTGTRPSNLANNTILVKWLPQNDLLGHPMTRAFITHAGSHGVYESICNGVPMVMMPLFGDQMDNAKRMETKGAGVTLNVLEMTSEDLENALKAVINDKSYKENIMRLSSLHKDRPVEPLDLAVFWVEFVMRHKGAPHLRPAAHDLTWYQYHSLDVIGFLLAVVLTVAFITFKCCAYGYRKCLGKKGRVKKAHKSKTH
Put plainly: Steady state kinetics of glucuronidation by recombinant UGT1A9.

Data on 3 molecules can be found in article PMC4002122 (Chemical Research in Toxicology, 2014).

Where “and” joins values, the source holds several entries; their conditions need not be identical. Identical values can stand only once.

On to `COc1cc(/C=C/c2cc([N+](=O)[O-])c(O)c([N+](=O)[O-])c2)cc(OC)c1` [DNR-1, (E)-4-(3,5-dimethoxystyryl)-2,6-dinitrophenol], for which the “glucuronidation activity (glucuronide formed)” value in series [1] and in series [2] was “No activity” throughout.

As for `COc1ccc(/C=C(/C(=O)O)c2cc(OC)c(OC)c(OC)c2)cc1O` [NI-12a, (E)-3-(3-hydroxy-4-methoxyphenyl)-2-(3,4,5-trimethoxyphenyl)acrylic acid], the NI-12a-COO-gluc formation result in series [3] (COO-glucuronide), in series [4] (COO-glucuronide) and in series [5] (COO-glucuronide) was “not produced” each time. In addition, the kinetic model entry in series [3] (NI-12a-O-gluc formation) was “Michaelis–Menten and M–M”; in series [4] (NI-12a-O-gluc formation), “uncompetitive substrate inhibition and USI”; in series [5] (NI-12a-O-gluc formation), “Michaelis–Menten and M–M”. Also, in series [4] (NI-12a-O-gluc formation, USI model), the Ks stood at 950 ± 449 µM. The Vmax in series [5] (NI-12a glucuronidation) is 8.3 nm/mg protein/min; in series [5] (NI-12a-O-gluc formation), 8.3 nmol/mg/min and 8.3 ± 0.52 nmol/mg/min. The “catalytic efficiency, ratio Vmax/Km” value in series [5] (NI-12a glucuronidation) was 35 µL/min/mg.

With `COc1ccc(C=Cc2cc(OC)cc(OC)c2/C=N/O)cc1` [NI-ST-05, (E)-2,4-dimethoxy-6-(4-methoxystyryl)benzaldehyde oxime], the Vmax turned out to be 0.65 nm/mg protein/min in series [3] (C=N–O-glucuronidation of NI-ST-05) and 0.65 ± 0.017 nmol/mg/min in series [3] (NI-ST-05–N–O-gluc formation). In addition, the kinetic model entry is recorded as “Hill” in series [3] (NI-ST-05–N–O-gluc formation) and “did not fit any of the kinetic models tested” in series [5] (NI-ST-05–N–O-gluc formation). The “n (Hill coefficient)” value in series [3] (NI-ST-05–N–O-gluc formation) is given as 3.4. The “NI-ST-05–N–O-gluc formation” value in series [4] (N–O-glucuronide) is reported as “not produced”. Besides, the “glucuronidation activity (glucuronide formed)” value in series [1] and in series [2] was “inactive” each time. Further, in series [5] (human, pH 7.4), the Km at 60 min was below 5 µM.

Usually Km stands for the concentration of substrate that gives half-maximal velocity.
